Experimental findings from PMC10947786 (ACS synthetic biology, 2024) are described below.

Data set [1] is described as follows: Hydrogen-deuterium exchange MS. As to conditions: 3:7 D2O:acetonitrile, MALDI-TOF MS (Figure S13); for Hydrogen-deuterium exchange, deuteration within 1 min: 1 min timescale. The class given is physicochemical. The procedure, abridged: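 Purified peptide was dried under vacuum and redissolved in 3:7 D2O:acetonitrile. At set time points over 24 h, aliquots were quenched by spotting onto the MALDI target with saturated sinapinic acid in 3:7 D2O:acetonitrile + 0.1% formic acid (pH = 2). Deuterium uptake was read by MALDI-TOF MS.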

The next data set in a line: Solubility in water. The class given is physicochemical. As to conditions: purified peptide.

With mycetolassin-15, in data set [1], the “Hydrogen-deuterium exchange, deuteration within 1 min” value is on record as “only a fraction of the exchangeable protons were deuterated” and the “Hydrogen-deuterium exchange, deuteration within 24 h” value is recorded as “not fully deuterated”. This substance also gave a solubility in water in “Solubility in water” greater than 20 mg/mL.
As to mycetolassin-18, in data set [1], the “Hydrogen-deuterium exchange, deuteration within 1 min” value is listed as “only a fraction of the exchangeable protons were deuterated” and the “Hydrogen-deuterium exchange, deuteration within 24 h” value was “not fully deuterated”. This substance displayed a solubility in water in the data set “Solubility in water” greater than 20 mg/mL.
